In ChEMBL document CHEMBL4689842, “EUbOPEN Chemogenomics Library wave 1” (2021):

Assays:
Format in all cases: toxicity, cell-based
Fibroblast [1] = test: Multiplex assay against human fibroblast
Method in brief: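 Imaging took place on a CQ1 microscope at 37°C and 5% CO2 once compound had been added to live cells stained at seeding with Hoechst33342, BioTracker Green Microtubule Cytoskeleton Dye, MitoTracker Red and Annexin V Alexa Fluor 680. CellPathfinder machine-learning gating classed cells as Hoechst high-intensity objects or normal cells, classed normal cells as having healthy, pyknosed or fragmented nuclei, and classed pyknosed cells as mitotic or apoptotic. Tubulin, mitochondrial-mass and membrane-permeability phenotypes are per cents of the healthy-nucleus cells.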

U2OS = test: Incucyte cell viability with U2OS; settings: human, 10 µM, compound concentration 10 uM; note: filed as whole numbers so only -1 and 0 and 1 occur
HEK-293T = test: Incucyte cell viability with HEK293T; settings: human, 10 µM, compound concentration 10 uM; note: filed as whole numbers so only -1 and 0 and 1 occur
Fibroblast [2] = test: Incucyte cell viability with human fibroblast; settings: 10 µM, compound concentration 10 uM; note: filed as whole numbers so only -1 and 0 and 1 occur
[3] = 12 h, 1 µM, compound concentration 1 uM, replicate 1
[4] = 12 h, 1 µM, compound concentration 1 uM, replicate 2
[5] = 12 h, 10 µM, compound concentration 10 uM, replicate 1
[6] = 12 h, 10 µM, compound concentration 10 uM, replicate 2
[7] = 24 h, 1 µM, compound concentration 1 uM, replicate 1
[8] = 24 h, 1 µM, compound concentration 1 uM, replicate 2
[9] = 24 h, 10 µM, compound concentration 10 uM, replicate 1
[10] = 24 h, 10 µM, compound concentration 10 uM, replicate 2
[11] = 48 h, 1 µM, compound concentration 1 uM, replicate 1
[12] = 48 h, 1 µM, compound concentration 1 uM, replicate 2
[13] = 48 h, 10 µM, compound concentration 10 uM, replicate 1
[14] = 48 h, 10 µM, compound concentration 10 uM, replicate 2
[15] = 0 h, replicate number 1, timepoint 0 hours
[16] = 12 h, replicate number 1, timepoint 12 hours
[17] = 18 h, replicate number 1, timepoint 18 hours
[18] = 24 h, replicate number 1, timepoint 24 hours
[19] = 6 h, replicate number 1, timepoint 6 hours

CCCn1c(=O)c2[nH]c(C34CC5CC(CC3C5)C4)nc2n(CCC)c1=O [ROLOFYLLINE]
Population Apoptotic (%) (Fibroblast [1]; [3]): 67% | Population Fragmented Nuclei (%) (Fibroblast [1]; [3]): 13% | Population Healthy Nuclei (%) (Fibroblast [1]; [3]): 55% | Population Hoechst High Intensity Objects (%) (Fibroblast [1]; [3]): 9% | Population Membrane Permeable-Phenotype (%) (Fibroblast [1]; [3]): 24% | Population Mitochondria Different-Phenotype (%) (Fibroblast [1]; [3]): 10% | Population Mitotic Cells (%) (Fibroblast [1]; [3]): 32% | Population Normal (%) (Fibroblast [1]; [3]): 90% | Population Pyknosed Nuclei (%) (Fibroblast [1]; [3]): 31% | Population Tubulin-Different-Phenotype (%) (Fibroblast [1]; [3]): 63% | Total Cell Count (Fibroblast [1]; [3]): 98 | Population Apoptotic (%) (Fibroblast [1]; [4]): 71% | Population Fragmented Nuclei (%) (Fibroblast [1]; [4]): 4% | Population Healthy Nuclei (%) (Fibroblast [1]; [4]): 88% | Population Hoechst High Intensity Objects (%) (Fibroblast [1]; [4]): 3% | Population Membrane Permeable-Phenotype (%) (Fibroblast [1]; [4]): 12% | Population Mitochondria Different-Phenotype (%) (Fibroblast [1]; [4]): 15% | Population Mitotic Cells (%) (Fibroblast [1]; [4]): 28% | Population Normal (%) (Fibroblast [1]; [4]): 96% | Population Pyknosed Nuclei (%) (Fibroblast [1]; [4]): 7% | Population Tubulin-Different-Phenotype (%) (Fibroblast [1]; [4]): 20% | Total Cell Count (Fibroblast [1]; [4]): 81 | Population Apoptotic (%) (Fibroblast [1]; [5]): 46% | Population Fragmented Nuclei (%) (Fibroblast [1]; [5]): 13% | Population Healthy Nuclei (%) (Fibroblast [1]; [5]): 42% | Population Hoechst High Intensity Objects (%) (Fibroblast [1]; [5]): 13% | Population Membrane Permeable-Phenotype (%) (Fibroblast [1]; [5]): 23% | Population Mitochondria Different-Phenotype (%) (Fibroblast [1]; [5]): 37% | Population Mitotic Cells (%) (Fibroblast [1]; [5]): 53% | Population Normal (%) (Fibroblast [1]; [5]): 86% | Population Pyknosed Nuclei (%) (Fibroblast [1]; [5]): 43% | Population Tubulin-Different-Phenotype (%) (Fibroblast [1]; [5]): 88% | Total Cell Count (Fibroblast [1]; [5]): 137 | Population Apoptotic (%) (Fibroblast [1]; [6]): 55% | Population Healthy Nuclei (%) (Fibroblast [1]; [6]): 74% | Population Hoechst High Intensity Objects (%) (Fibroblast [1]; [6]): 3% | Population Membrane Permeable-Phenotype (%) (Fibroblast [1]; [6]): 46% | Population Mitochondria Different-Phenotype (%) (Fibroblast [1]; [6]): 73% | Population Mitotic Cells (%) (Fibroblast [1]; [6]): 44% | Population Normal (%) (Fibroblast [1]; [6]): 96% | Population Pyknosed Nuclei (%) (Fibroblast [1]; [6]): 12% | Population Tubulin-Different-Phenotype (%) (Fibroblast [1]; [6]): 100% | Total Cell Count (Fibroblast [1]; [6]): 99 | Population Apoptotic (%) (Fibroblast [1]; [7]): 31% | Population Fragmented Nuclei (%) (Fibroblast [1]; [7]): 20% | Population Healthy Nuclei (%) (Fibroblast [1]; [7]): 56% | Population Hoechst High Intensity Objects (%) (Fibroblast [1]; [7]): 13% | Population Membrane Permeable-Phenotype (%) (Fibroblast [1]; [7]): 39% | Population Mitochondria Different-Phenotype (%) (Fibroblast [1]; [7]): 9% | Population Mitotic Cells (%) (Fibroblast [1]; [7]): 68% | Population Normal (%) (Fibroblast [1]; [7]): 86% | Population Pyknosed Nuclei (%) (Fibroblast [1]; [7]): 23% | Population Tubulin-Different-Phenotype (%) (Fibroblast [1]; [7]): 73% | Total Cell Count (Fibroblast [1]; [7]): 109 | Population Apoptotic (%) (Fibroblast [1]; [8]): 40% | Population Fragmented Nuclei (%) (Fibroblast [1]; [8]): 7% | Population Healthy Nuclei (%) (Fibroblast [1]; [8]): 88% | Population Hoechst High Intensity Objects (%) (Fibroblast [1]; [8]): 5% | Population Membrane Permeable-Phenotype (%) (Fibroblast [1]; [8]): 6% | Population Mitochondria Different-Phenotype (%) (Fibroblast [1]; [8]): 11% | Population Mitotic Cells (%) (Fibroblast [1]; [8]): 60% | Population Normal (%) (Fibroblast [1]; [8]): 94% | Population Pyknosed Nuclei (%) (Fibroblast [1]; [8]): 4% | Population Tubulin-Different-Phenotype (%) (Fibroblast [1]; [8]): 15% | Total Cell Count (Fibroblast [1]; [8]): 83 | Population Apoptotic (%) (Fibroblast [1]; [9]): 36% | Population Fragmented Nuclei (%) (Fibroblast [1]; [9]): 17% | Population Healthy Nuclei (%) (Fibroblast [1]; [9]): 43% | Population Hoechst High Intensity Objects (%) (Fibroblast [1]; [9]): 13% | Population Membrane Permeable-Phenotype (%) (Fibroblast [1]; [9]): 31% | Population Mitochondria Different-Phenotype (%) (Fibroblast [1]; [9]): 39% | Population Mitotic Cells (%) (Fibroblast [1]; [9]): 63% | Population Normal (%) (Fibroblast [1]; [9]): 86% | Population Pyknosed Nuclei (%) (Fibroblast [1]; [9]): 39% | Population Tubulin-Different-Phenotype (%) (Fibroblast [1]; [9]): 87% | Total Cell Count (Fibroblast [1]; [9]): 128 | Population Apoptotic (%) (Fibroblast [1]; [10]): 56% | Population Fragmented Nuclei (%) (Fibroblast [1]; [10]): 9% | Population Healthy Nuclei (%) (Fibroblast [1]; [10]): 58% | Population Hoechst High Intensity Objects (%) (Fibroblast [1]; [10]): 5% | Population Membrane Permeable-Phenotype (%) (Fibroblast [1]; [10]): 41% | Population Mitochondria Different-Phenotype (%) (Fibroblast [1]; [10]): 81% | Population Mitotic Cells (%) (Fibroblast [1]; [10]): 43% | Population Normal (%) (Fibroblast [1]; [10]): 94% | Population Pyknosed Nuclei (%) (Fibroblast [1]; [10]): 31% | Population Tubulin-Different-Phenotype (%) (Fibroblast [1]; [10]): 100% | Total Cell Count (Fibroblast [1]; [10]): 120 | Population Apoptotic (%) (Fibroblast [1]; [11]): 31% | Population Fragmented Nuclei (%) (Fibroblast [1]; [11]): 28% | Population Healthy Nuclei (%) (Fibroblast [1]; [11]): 55% | Population Hoechst High Intensity Objects (%) (Fibroblast [1]; [11]): 14% | Population Membrane Permeable-Phenotype (%) (Fibroblast [1]; [11]): 23% | Population Mitochondria Different-Phenotype (%) (Fibroblast [1]; [11]): 3% | Population Mitotic Cells (%) (Fibroblast [1]; [11]): 68% | Population Normal (%) (Fibroblast [1]; [11]): 85% | Population Pyknosed Nuclei (%) (Fibroblast [1]; [11]): 15% | Population Tubulin-Different-Phenotype (%) (Fibroblast [1]; [11]): 58% | Total Cell Count (Fibroblast [1]; [11]): 118 | Population Apoptotic (%) (Fibroblast [1]; [12]): 0% | Population Fragmented Nuclei (%) (Fibroblast [1]; [12]): 25% | Population Healthy Nuclei (%) (Fibroblast [1]; [12]): 73% | Population Hoechst High Intensity Objects (%) (Fibroblast [1]; [12]): 13% | Population Membrane Permeable-Phenotype (%) (Fibroblast [1]; [12]): 34% | Population Mitochondria Different-Phenotype (%) (Fibroblast [1]; [12]): 5% | Population Mitotic Cells (%) (Fibroblast [1]; [12]): 100% | Population Normal (%) (Fibroblast [1]; [12]): 86% | Population Pyknosed Nuclei (%) (Fibroblast [1]; [12]): 1% | Population Tubulin-Different-Phenotype (%) (Fibroblast [1]; [12]): 70% | Total Cell Count (Fibroblast [1]; [12]): 87 | Population Apoptotic (%) (Fibroblast [1]; [13]): 62% | Population Fragmented Nuclei (%) (Fibroblast [1]; [13]): 31% | Population Healthy Nuclei (%) (Fibroblast [1]; [13]): 46% | Population Hoechst High Intensity Objects (%) (Fibroblast [1]; [13]): 17% | Population Membrane Permeable-Phenotype (%) (Fibroblast [1]; [13]): 26% | Population Mitochondria Different-Phenotype (%) (Fibroblast [1]; [13]): 51% | Population Mitotic Cells (%) (Fibroblast [1]; [13]): 37% | Population Normal (%) (Fibroblast [1]; [13]): 82% | Population Pyknosed Nuclei (%) (Fibroblast [1]; [13]): 21% | Population Tubulin-Different-Phenotype (%) (Fibroblast [1]; [13]): 86% | Total Cell Count (Fibroblast [1]; [13]): 134 | Population Apoptotic (%) (Fibroblast [1]; [14]): 50% | Population Fragmented Nuclei (%) (Fibroblast [1]; [14]): 37% | Population Healthy Nuclei (%) (Fibroblast [1]; [14]): 57% | Population Hoechst High Intensity Objects (%) (Fibroblast [1]; [14]): 50% | Population Membrane Permeable-Phenotype (%) (Fibroblast [1]; [14]): 21% | Population Mitochondria Different-Phenotype (%) (Fibroblast [1]; [14]): 34% | Population Mitotic Cells (%) (Fibroblast [1]; [14]): 50% | Population Normal (%) (Fibroblast [1]; [14]): 50% | Population Pyknosed Nuclei (%) (Fibroblast [1]; [14]): 5% | Population Tubulin-Different-Phenotype (%) (Fibroblast [1]; [14]): 82% | Total Cell Count (Fibroblast [1]; [14]): 160 | Growth Rate (U2OS; [15]): 1 | Growth Rate (U2OS; 0 h, replicate number 2, timepoint 0 hours): 0 | Growth Rate (U2OS; 6 h, replicate number 2, timepoint 6 hours): 1 | Growth Rate (U2OS; [16]): 1 | Growth Rate (U2OS; [17]): 1 | Growth Rate (U2OS; [18]): 1 | Growth Rate (HEK-293T; [15]): 0 | Growth Rate (HEK-293T; [19]): 0 | Growth Rate (HEK-293T; [16]): 0 | Growth Rate (HEK-293T; [17]): 0 | Growth Rate (HEK-293T; [18]): 0 | Growth Rate (Fibroblast [2]; [15]): 0 | Growth Rate (Fibroblast [2]; [19]): 0 | Growth Rate (Fibroblast [2]; [16]): 0 | Growth Rate (Fibroblast [2]; [17]): 0 | Growth Rate (Fibroblast [2]; [18]): 0
